ChEMBL document CHEMBL1138596, “Synthesis and biological evaluation of novel 4-(hetero) aryl-2-piperazino quinazolines as anti-leishmanial and anti-proliferative agents” (Bioorg Med Chem Lett, 2009)
In brackets after ≈: the same amount, converted by molar mass.

Experiments:
Leishmania donovani [1] = assay: Antileishmanial activity against Leishmania donovani MHOM/IN/Dd8 promastigotes assessed as luciferase activity after 72 hrs; type: functional, organism-based; details: MHOM/IN/Dd8, 72 h
Summary of the method: (§1)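 L. donovani parasites transfected with firefly luciferase gene, maintained in medium 199 with 10% fetal calf serum, penicillin (50 U/ml) and streptomycin under G418 pressure; compounds tested at various concentrations against transgenic promastigotes and intracellular amastigotes; IC50 calculated by Probit analysis.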

DU-145 = assay: Antiproliferative activity against human DU145 cells by MTT assay; type: functional, cell-based
Summary of the method: (§2)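 Twofold serial dilutions of compound up to a highest concentration of 50 µg/mL; viability read by MTT assay; panel of DU145 prostate, MCF-7 breast, KB oral epidermal, C33A cervical carcinoma lines and non-cancerous VERO cells.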

MCF7 = assay: Antiproliferative activity against human MCF7 cells by MTT assay; type: functional, cell-based; summary of the method: as §2
C-33-A = assay: Antiproliferative activity against human C33A cells by MTT assay; type: functional, cell-based; summary of the method: as §2
KB = assay: Antiproliferative activity against human KB cells by MTT assay; type: functional, cell-based; summary of the method: as §2
Vero = assay: Antiproliferative activity against african green monkey Vero cells by MTT assay; type: cell-based; details: Chlorocebus sabaeus; summary of the method: as §2
Leishmania donovani [2] = assay: Antileishmanial activity against Leishmania donovani MHOM/IN/Dd8 amastigotes infected in mouse J774A1 cells assessed as luciferase activity after 48 hrs; type: functional, organism-based; details: for Activity: J774.A1; for IC50: MHOM/IN/Dd8, J774.A1, 48 h; summary of the method: as §1
[3] = (§3) Selectivity index, ratio of CC50 for mouse J774A1 cells to IC50 for Leishmania donovani MHOM/IN/Dd8 amastigotes; type: functional, J774.A1
[4] = Cytotoxicity against mouse J774A1 cells; type: cell-based, J774.A1
Summary of the method: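 Mouse macrophage line J-774-A-1; cytotoxicity read by MTT assay.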

J774.A1 = assay: as §3; type: functional

IC50 (Leishmania donovani [1]) [µg/mL]	IC50 (DU-145) [µg/mL]	IC50 (MCF7) [µg/mL]	IC50 (KB) [µg/mL]	IC50 (Leishmania donovani [2]) [µg/mL]	Compound	IC50 (C-33-A) [µg/mL]	IC50 (Vero) [µg/mL]	Activity (Leishmania donovani [2])	Ratio CC50/IC50 [3]	CC50 [4] [µg/mL]	Ratio CC50/IC50 (J774.A1)
> 10	> 50	> 50	> 50	–	c1ccc2c(-c3c[nH]c4ccccc34)nc(N3CCCCC3)nc2c1	> 50	> 50	–	–	–	–
0.25 (≈ 0.657 µM)	> 50	> 50	> 50	–	COc1cc(OC)c(-c2nc(N3CCNCC3)nc3ccccc23)c(OC)c1	> 50	> 50	Toxic	–	–	–
–	–	–	–	–	N=C(N)c1ccc(OCCCCCOc2ccc(C(=N)N)cc2)cc1 [PENTAMIDINE]	–	–	–	2.07	–	–
0.56 (≈ 1.7 µM)	12.5 (≈ 37.9 µM)	14.1 (≈ 42.8 µM)	4 (≈ 12.1 µM)	–	c1ccc2c(-c3c[nH]c4ccccc34)nc(N3CCNCC3)nc2c1	8.2 (≈ 24.9 µM)	8.9 (≈ 27 µM)	Toxic	–	3.11 (≈ 9.44 µM)	–
1.72 (≈ 4.06 µM)	> 50	> 50	> 50	12.3 (≈ 29.1 µM)	Fc1ccc(N2CCN(c3nc(-c4c[nH]c5ccccc45)c4ccccc4n3)CC2)cc1	> 50	> 50	–	1.9	23.4 (≈ 55.3 µM)	–
3.79 (≈ 10.4 µM)	> 50	> 50	> 50	4.28 (≈ 11.7 µM)	COc1ccc(-c2nc(N3CCN(C)CC3)nc3ccccc23)c(OC)c1	> 50	> 50	–	4.21	18 (≈ 49.4 µM)	–
–	–	–	–	–	Sodium stilbogluconate	–	–	–	–	–	6.38
0.624 (≈ 1.78 µM)	> 50	> 50	> 50	5.11 (≈ 14.6 µM)	COc1ccc(-c2nc(N3CCNCC3)nc3ccccc23)c(OC)c1	> 50	> 50	–	0.78	3.98 (≈ 11.4 µM)	–
1.8 (≈ 5.45 µM)	> 50	> 50	> 50	25.1 (≈ 76.1 µM)	c1ccc2c(-c3c[nH]c4ccccc34)nc(N3CCOCC3)nc2c1	> 50	> 50	–	1.99	50.1 (≈ 152 µM)	–
0.28 (≈ 0.815 µM)	> 50	> 50	> 50	12.5 (≈ 36.4 µM)	Cn1cc(-c2nc(N3CCNCC3)nc3ccccc23)c2ccccc21	> 50	> 50	–	1.28	16 (≈ 46.6 µM)	–
0.68 (≈ 1.98 µM)	20.8 (≈ 60.6 µM)	6 (≈ 17.5 µM)	4.9 (≈ 14.3 µM)	4.17 (≈ 12.1 µM)	CN1CCN(c2nc(-c3c[nH]c4ccccc34)c3ccccc3n2)CC1	11.5 (≈ 33.5 µM)	22.3 (≈ 64.9 µM)	–	1.74	7.27 (≈ 21.2 µM)	–
0.62 (≈ 1.73 µM)	> 50	> 50	> 50	–	CN1CCN(c2nc(-c3cn(C)c4ccccc34)c3ccccc3n2)CC1	> 50	> 50	Toxic	–	1.03 (≈ 2.88 µM)	–
6.2 (≈ 15.7 µM)	> 50	> 50	> 50	12.4 (≈ 31.6 µM)	COc1cc(OC)c(-c2nc(N3CCN(C)CC3)nc3ccccc23)c(OC)c1	> 50	> 50	–	>8.03	> 100	–
